Laboratory results taken from the M2OR odorant receptor database.
Changes are numbered by the printed parent chain.

Columns and labels:
Conditions in all cases: stereoisomer not certain
OR2T11 (Homo sapiens) = target: T1, OR2T11 (Homo sapiens) (UniProt Q8NH01)
T1 sequence (whole entry): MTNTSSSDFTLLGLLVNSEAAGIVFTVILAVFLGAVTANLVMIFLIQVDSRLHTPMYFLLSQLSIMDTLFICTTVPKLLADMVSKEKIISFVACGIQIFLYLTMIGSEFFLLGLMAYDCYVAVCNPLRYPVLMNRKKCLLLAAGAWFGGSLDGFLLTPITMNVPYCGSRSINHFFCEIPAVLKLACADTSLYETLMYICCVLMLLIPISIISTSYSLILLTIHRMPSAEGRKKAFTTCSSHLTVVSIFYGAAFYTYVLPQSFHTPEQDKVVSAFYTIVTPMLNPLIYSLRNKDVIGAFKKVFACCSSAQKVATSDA
Procedure, shortened: (§1)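 Each entry records the cell line, G-protein, co-transfected protein and tags used. Methods varied with the source, often transient luciferase assays in mammalian cell lines. A receptor–molecule pair is called responsive (active) if the original authors judged its signal statistically different from baseline and non-responsive (inactive) otherwise.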

OR2T12 (Homo sapiens) = target: T2, OR2T12 (Homo sapiens) (UniProt Q8NG77)
T2 sequence (whole entry): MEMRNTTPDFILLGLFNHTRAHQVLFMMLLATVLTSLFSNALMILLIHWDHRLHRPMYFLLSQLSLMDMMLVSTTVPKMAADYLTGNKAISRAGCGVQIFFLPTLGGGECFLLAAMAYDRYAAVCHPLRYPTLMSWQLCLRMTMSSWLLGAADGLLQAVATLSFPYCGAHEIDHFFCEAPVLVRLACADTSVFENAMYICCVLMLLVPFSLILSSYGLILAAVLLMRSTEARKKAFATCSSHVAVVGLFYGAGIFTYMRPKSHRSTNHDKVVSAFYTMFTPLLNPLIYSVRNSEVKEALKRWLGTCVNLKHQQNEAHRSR
Procedure, shortened: as §1

OR2T2 (Homo sapiens) = target: T3, OR2T2 (Homo sapiens) (UniProt Q6IF00)
T3 sequence (whole entry): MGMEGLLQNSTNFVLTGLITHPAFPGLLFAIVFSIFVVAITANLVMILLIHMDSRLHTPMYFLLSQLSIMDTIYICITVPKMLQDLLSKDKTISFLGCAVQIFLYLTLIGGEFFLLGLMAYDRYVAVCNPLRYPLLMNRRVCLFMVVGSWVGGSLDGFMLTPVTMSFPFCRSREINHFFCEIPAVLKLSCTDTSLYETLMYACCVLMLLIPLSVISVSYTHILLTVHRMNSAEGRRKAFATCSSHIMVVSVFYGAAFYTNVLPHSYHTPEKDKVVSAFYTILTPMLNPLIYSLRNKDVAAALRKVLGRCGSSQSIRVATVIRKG
Procedure, shortened: as §1

OR2T2 L104F L262Q = test system: T4, OR2T2 L104F L262Q
T4 sequence (whole entry): T3 sequence (whole entry) with L104F, L262Q
Procedure, shortened: as §1

OR2T2 L104F = test system: T5, OR2T2 L104F
T5 sequence (whole entry): T3 sequence (whole entry) with L104F
Procedure, shortened: as §1

OR2T2 Q313H = test system: T6, OR2T2 Q313H
T6 sequence (whole entry): T3 sequence (whole entry) with Q313H
Procedure, shortened: as §1

OR2T27 (Homo sapiens) = target: T7, OR2T27 (Homo sapiens) (UniProt Q8NH04)
T7 sequence (whole entry): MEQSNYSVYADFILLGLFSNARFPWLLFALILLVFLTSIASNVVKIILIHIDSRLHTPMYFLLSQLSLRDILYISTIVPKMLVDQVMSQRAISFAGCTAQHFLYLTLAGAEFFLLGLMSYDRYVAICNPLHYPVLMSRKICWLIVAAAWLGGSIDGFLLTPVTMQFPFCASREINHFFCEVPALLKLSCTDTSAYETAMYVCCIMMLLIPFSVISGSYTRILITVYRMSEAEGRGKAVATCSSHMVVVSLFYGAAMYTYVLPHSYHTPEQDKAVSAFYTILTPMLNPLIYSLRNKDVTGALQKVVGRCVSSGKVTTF
Procedure, shortened: as §1

OR2T29 (Homo sapiens) = target: T8, OR2T29 (Homo sapiens) (UniProt Q8NH02)
T8 sequence (whole entry): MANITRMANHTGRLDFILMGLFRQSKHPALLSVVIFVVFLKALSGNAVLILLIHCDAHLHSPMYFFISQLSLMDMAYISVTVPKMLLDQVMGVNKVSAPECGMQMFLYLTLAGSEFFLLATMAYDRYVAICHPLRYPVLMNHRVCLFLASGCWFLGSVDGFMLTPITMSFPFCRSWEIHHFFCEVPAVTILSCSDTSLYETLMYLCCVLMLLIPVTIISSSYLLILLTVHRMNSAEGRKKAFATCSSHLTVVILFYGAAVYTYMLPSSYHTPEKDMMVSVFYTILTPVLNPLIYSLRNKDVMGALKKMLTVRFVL
Procedure, shortened: as §1

OR2T3 (Homo sapiens) = target: T9, OR2T3 (Homo sapiens) (UniProt Q8NH03)
T9 sequence (whole entry): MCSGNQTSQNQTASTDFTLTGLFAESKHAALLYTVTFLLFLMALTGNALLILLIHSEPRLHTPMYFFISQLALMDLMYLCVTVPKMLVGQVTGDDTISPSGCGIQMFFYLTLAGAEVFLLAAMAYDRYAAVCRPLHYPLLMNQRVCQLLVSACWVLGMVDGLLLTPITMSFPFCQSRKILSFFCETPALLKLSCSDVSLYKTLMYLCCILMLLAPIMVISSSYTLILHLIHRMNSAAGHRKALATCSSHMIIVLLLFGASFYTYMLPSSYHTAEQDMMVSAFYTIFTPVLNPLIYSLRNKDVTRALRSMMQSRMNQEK
Procedure, shortened: as §1

OR2T3 L256F = test system: T10, OR2T3 L256F
T10 sequence (whole entry): T9 sequence (whole entry) with L256F
Procedure, shortened: as §1

OR2T3 R298C = test system: T11, OR2T3 R298C
T11 sequence (whole entry): T9 sequence (whole entry) with R298C
Procedure, shortened: as §1

OR2T3 Y109H = test system: T12, OR2T3 Y109H
T12 sequence (whole entry): T9 sequence (whole entry) with Y109H
Procedure, shortened: as §1

OR2T33 (Homo sapiens) = target: T13, OR2T33 (Homo sapiens) (UniProt Q8NG76)
T13 sequence (whole entry): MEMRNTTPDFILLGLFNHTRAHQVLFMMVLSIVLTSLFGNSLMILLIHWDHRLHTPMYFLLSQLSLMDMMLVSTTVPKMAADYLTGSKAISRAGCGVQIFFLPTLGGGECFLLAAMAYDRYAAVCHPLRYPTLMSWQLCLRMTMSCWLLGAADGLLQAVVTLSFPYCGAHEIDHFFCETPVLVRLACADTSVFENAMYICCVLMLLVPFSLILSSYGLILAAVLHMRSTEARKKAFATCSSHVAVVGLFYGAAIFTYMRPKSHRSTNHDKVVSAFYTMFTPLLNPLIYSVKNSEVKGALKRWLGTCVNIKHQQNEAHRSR
Procedure, shortened: as §1

OR2T34 (Homo sapiens) = target: T14, OR2T34 (Homo sapiens) (UniProt Q8NGX1)
T14 sequence (whole entry): T9 sequence (whole entry) with Y109H, T202M, M204T, A214T, H239R, P267R
Procedure, shortened: as §1

OR2T35 (Homo sapiens) = target: T15, OR2T35 (Homo sapiens) (UniProt Q8NGX2)
T15 sequence (whole entry): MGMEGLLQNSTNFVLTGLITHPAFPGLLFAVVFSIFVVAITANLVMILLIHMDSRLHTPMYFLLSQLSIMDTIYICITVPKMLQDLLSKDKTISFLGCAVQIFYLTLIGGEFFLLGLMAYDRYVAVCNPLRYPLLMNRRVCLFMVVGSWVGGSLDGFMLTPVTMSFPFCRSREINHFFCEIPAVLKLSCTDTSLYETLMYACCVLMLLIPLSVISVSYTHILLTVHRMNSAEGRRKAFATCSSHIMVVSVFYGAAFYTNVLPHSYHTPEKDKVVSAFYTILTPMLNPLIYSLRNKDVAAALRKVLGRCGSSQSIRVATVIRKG
Procedure, shortened: as §1

OR2T4 (Homo sapiens) = target: T16, OR2T4 (Homo sapiens) (UniProt Q8NH00)
T16 sequence (whole entry): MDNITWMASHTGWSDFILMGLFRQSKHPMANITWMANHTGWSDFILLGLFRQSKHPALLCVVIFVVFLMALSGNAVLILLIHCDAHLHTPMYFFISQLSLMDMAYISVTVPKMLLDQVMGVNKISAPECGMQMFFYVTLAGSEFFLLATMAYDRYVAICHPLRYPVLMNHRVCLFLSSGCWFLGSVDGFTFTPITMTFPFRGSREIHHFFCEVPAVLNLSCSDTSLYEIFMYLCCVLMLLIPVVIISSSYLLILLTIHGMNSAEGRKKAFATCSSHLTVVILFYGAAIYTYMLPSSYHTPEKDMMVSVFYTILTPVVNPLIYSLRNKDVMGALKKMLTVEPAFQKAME
Procedure, shortened: as §1

OR2T5 (Homo sapiens) = target: T17, OR2T5 (Homo sapiens) (UniProt Q6IEZ7)
T17 sequence (whole entry): T8 sequence (whole entry) with R13K, Q24R
Procedure, shortened: as §1

OR2T5 K13R K41M G45E = test system: T18, OR2T5 K13R K41M G45E
T18 sequence (whole entry): T8 sequence (whole entry) with Q24R, K41M, G45E
Procedure, shortened: as §1

OR2T5 K13R L134F = test system: T19, OR2T5 K13R L134F
T19 sequence (whole entry): T8 sequence (whole entry) with Q24R, L134F
Procedure, shortened: as §1

OR2T6 (Homo sapiens) = target: T20, OR2T6 (Homo sapiens) (UniProt Q8NHC8)
T20 sequence (whole entry): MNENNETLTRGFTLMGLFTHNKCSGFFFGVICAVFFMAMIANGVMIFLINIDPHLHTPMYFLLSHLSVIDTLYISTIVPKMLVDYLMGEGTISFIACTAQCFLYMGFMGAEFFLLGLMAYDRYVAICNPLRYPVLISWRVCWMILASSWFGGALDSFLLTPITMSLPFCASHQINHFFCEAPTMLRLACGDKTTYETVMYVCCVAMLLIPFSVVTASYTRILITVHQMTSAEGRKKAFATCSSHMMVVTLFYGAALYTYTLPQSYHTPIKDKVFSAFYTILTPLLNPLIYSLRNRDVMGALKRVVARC
Procedure, shortened: as §1

Measured: odorant receptor agonist call

CC1=NC(C)C(C)S1 (configuration not stated)
inactive: all assays above

CC=CC(=O)C1C(C)=CCCC1(C)C (configuration not stated)
active: OR2T34 (Homo sapiens)

CC1CC(C)(c2ccccc2)CO1 (configuration not stated)
inactive: OR2T34 (Homo sapiens)

CC1=CCC2CC1C2(C)C (configuration not stated)
active: OR2T4 (Homo sapiens)
inactive: OR2T34 (Homo sapiens)

CC(C)(C)C1CCCCC1OCCCCO (configuration not stated)
inactive: OR2T34 (Homo sapiens)

Cc1ccc(C(C)C)cc1O
inactive: OR2T34 (Homo sapiens)

Cc1occc(=O)c1OC(=O)C(C)C
inactive: OR2T34 (Homo sapiens)

CC(=O)C=CC1=C(C)CCCC1(C)C
inactive: OR2T34 (Homo sapiens)

CCCC(C)C(=O)OCC (configuration not stated)
inactive: OR2T34 (Homo sapiens)

CC(CO)CS (configuration not stated)
not listed: OR2T2 L104F L262Q | OR2T2 L104F | OR2T2 Q313H | OR2T3 L256F | OR2T3 R298C | OR2T3 Y109H | OR2T5 K13R K41M G45E | OR2T5 K13R L134F
inactive: all other assays above

CC(CC=O)c1ccc(C(C)(C)C)cc1 (configuration not stated)
inactive: OR2T34 (Homo sapiens)

CC(C)CCCC(C)(C)O
inactive: OR2T34 (Homo sapiens)

CCCCCC(S)C(C)CO (configuration not stated)
not listed: OR2T2 L104F L262Q | OR2T2 L104F | OR2T2 Q313H | OR2T3 L256F | OR2T3 R298C | OR2T3 Y109H | OR2T5 K13R K41M G45E | OR2T5 K13R L134F
inactive: all other assays above

CCCCC1CCC(=O)O1 (configuration not stated)
inactive: OR2T34 (Homo sapiens)

CCC1OC(C)=C(O)C1=O (configuration not stated)
inactive: all assays above

CCC(=O)C=CC1C(C)=CCCC1(C)C (configuration not stated)
inactive: OR2T34 (Homo sapiens)

CCCC(S)CCOC(C)=O (configuration not stated)
inactive: all assays above

CC(C)=CCCC(C)=CCO
inactive: OR2T34 (Homo sapiens) | OR2T4 (Homo sapiens)

CCCCCC1C(=O)CCC1CC(=O)OC (configuration not stated)
inactive: OR2T34 (Homo sapiens)

CCC(S)C(C)CO (configuration not stated)
not listed: OR2T2 L104F L262Q | OR2T2 L104F | OR2T2 Q313H | OR2T3 L256F | OR2T3 R298C | OR2T3 Y109H | OR2T5 K13R K41M G45E | OR2T5 K13R L134F
inactive: all other assays above

COc1ccc(C)cc1
inactive: OR2T34 (Homo sapiens)

CCCCC(S)C(C)CO (configuration not stated)
not listed: OR2T2 L104F L262Q | OR2T2 L104F | OR2T2 Q313H | OR2T3 L256F | OR2T3 R298C | OR2T3 Y109H | OR2T5 K13R K41M G45E | OR2T5 K13R L134F
inactive: all other assays above

CCCCCC(=O)C(C)C(C)=O (configuration not stated)
not listed: OR2T2 L104F L262Q | OR2T2 L104F | OR2T2 Q313H | OR2T3 L256F | OR2T3 R298C | OR2T3 Y109H | OR2T5 K13R K41M G45E | OR2T5 K13R L134F
inactive: all other assays above
